{
  "source": "ChEMBL document CHEMBL5715959",
  "about": "“Inhibition of histone methyltransferase EZH2 in Schistosoma mansoni in vitro by GSK343 reduces egg laying and decreases the expression of genes implicated in DNA replication and noncoding RNA metabolism” (2018)",
  "key": {"[1]": {"test_system": "Schistosoma mansoni", "assay": "Antischistosomal activity against adult female Schistosoma mansoni assessed as presence of fissures in egg shell at 20 uM incubated for 24 to 48 hrs by scanning electron microscopy analysis", "format": "functional, organism-based", "settings": "time 24-48 hrs", "summary_of_the_method": "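Eggs released by couples kept 24 or 48 h with 20 μM GSK343 or 0.1% DMSO in supplemented RPMI were fixed in modified Karnovsky with osmium post-fix. They were dehydrated, critical-point dried, gold-coated and imaged by SEM; total egg area dimension was measured.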"}, "[2]": {"test_system": "Schistosoma mansoni", "assay": "Antischistosomal activity against adult male Schistosoma mansoni assessed as lesions of tegument around tubercles at 20 uM incubated for 48 hrs by scanning electron microscopy analysis", "format": "functional, organism-based", "summary_of_the_method": "(§1)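 Adult couples were taken by perfusion into supplemented RPMI, one couple per well, and adapted 2 h at 37°C, 5% CO2. They were exposed to 20 μM GSK343 or 0.1% DMSO for 24 and 48 h. Fixation used modified Karnovsky with osmium post-fix, followed by ethanol dehydration, critical-point drying, gold sputtering and scanning electron microscopy of tegument surfaces.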"}, "[3]": {"test_system": "Schistosoma mansoni", "assay": "Cytotoxicity against Schistosoma mansoni assessed as decrease in viability at 20 uM incubated for 5 days by CellTiter-Glo Luminescent assay relative to control", "format": "functional", "settings": "time 5 day", "summary_of_the_method": "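Newly transformed schistosomula pre-cultured 16 h in M169 with 2% FBS, serotonin, hypoxanthine, hydrocortisone, triiodothyronine and antibiotics at 37°C, 5% CO2, then 100–120 per well exposed up to 5 days to compound or 0.1% DMSO. ATP in intact larvae read by luminescence, expressed as % of vehicle; three replicate experiments, two-way ANOVA.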"}, "[4]": {"test_system": "Schistosoma mansoni", "assay": "Antischistosomal activity against adult female Schistosoma mansoni assessed as damaged tegument in anterior region at 20 uM incubated for 48 hrs by scanning electron microscopy analysis", "format": "functional, organism-based", "summary_of_the_method": "as §1"}, "[5]": {"test_system": "Schistosoma mansoni", "assay": "Antischistosomal activity against Schistosoma mansoni assessed as down-regulated MEG-4 mRNA level in schistosomula at 20 uM incubated for 48 hrs by RT-qPCR analysis", "format": "functional, organism-based", "summary_of_the_method": "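Schistosomula (supplemented M169) or adult worms (supplemented RPMI) were treated 48 h with 20 μM GSK343 or 0.1% DMSO at 37°C, 5% CO2. qPCR normalizer genes were chosen from RNA-seq data as those with TPM >1 and a treated/control ratio of 0.9–1.1 that were not differentially expressed. Relative expression was calculated by comparative Ct; significance by t-test.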"}, "[6]": {"test_system": "Schistosoma mansoni", "assay": "Antischistosomal activity against Schistosoma mansoni assessed as increased H3K9ac level in schistosomula at 20 uM incubated for 48 hrs by Western blotting analysis", "format": "functional, organism-based", "summary_of_the_method": "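About 10,000 schistosomula were treated 48 h with 20 μM GSK343 or vehicle, then sonicated in Triton X-100 lysis buffer with PMSF and protease inhibitors. Supernatant nuclear extract (BCA-quantified, 10 μg) was run on 15% SDS-PAGE and blotted to nitrocellulose. Blots were probed with mark-specific monoclonal antibodies, then IRDye secondaries; infrared imaging was used and signals were normalized to total H3. t-test.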"}, "[7]": {"test_system": "Schistosoma mansoni", "assay": "Induction of apoptosis in Schistosoma mansoni assessed as DNA fragmentation at 20 uM incubated for 72 hrs by TUNEL staining based inverted microscope analysis", "format": "functional, organism-based", "summary_of_the_method": "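Schistosomula, 2,000 per well in supplemented M169 after 16 h pre-culture, exposed 72 h to compound or DMSO, then fixed 60 min, permeabilized and TUNEL-labelled for DNA strand breaks. Mounted with DAPI counterstain and imaged by ApoTome fluorescence microscopy at 40× objective.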"}, "[8]": {"test_system": "Schistosoma mansoni", "assay": "Antischistosomal activity against adult female Schistosoma mansoni assessed as presence of blisters in dorsal region at 20 uM incubated for 24 to 48 hrs by scanning electron microscopy analysis", "format": "functional, organism-based", "settings": "time 24-48 hrs", "summary_of_the_method": "as §1"}},
  "note": "The source made the active and inactive calls. No cut-off for these calls is given here.",
  "data": [
    {"smiles": "CCCc1cc(C)[nH]c(=O)c1CNC(=O)c1cc(-c2ccnc(N3CCN(C)CC3)c2)cc2c1cnn2C(C)C", "values": [
      {"measurement": "Activity", "setting": "[1]", "value": "Active"},
      {"measurement": "Activity", "setting": "[2]", "value": "Active"},
      {"measurement": "Activity", "setting": "[3]", "value": 70, "unit": "%"},
      {"measurement": "Activity", "setting": "[4]", "value": "Active"},
      {"measurement": "Activity", "setting": "[5]", "value": "Active"},
      {"measurement": "Activity", "setting": "[6]", "value": "Active"},
      {"measurement": "Activity", "setting": "[7]", "value": "Active"},
      {"measurement": "Activity", "setting": "[8]", "value": "Active"}
    ]}
  ]
}
